S1P2 blocker – blocks the human S1P2 receptor; inhibition, % at 5 µM; 97,000 compounds, 0.21% hits; O95136; cell-based S1P2 antagonist assay, inhibition at 5 uM; in the data active = inhibition above about 45%;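 also: CRE beta-lactamase reporter cells expressing human S1P2 stimulated with S1P; 0% = agonist at EC80 alone and 100% = agonist plus reference antagonist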
Rev-RRE block – HIV Rev-RRE protein-RNA interaction inhibition; P05866; Rev peptide-RRE RNA binding, FRET; inhibition, % at 8 µM; 97,000 compounds, 0.79% hits;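 active = inhibition above the screen-wide mean plus 3 SD, cut at about 35% in these data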;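 also: 0% = median DMSO wells and 100% = median Neomycin B control wells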
Target sequence (P05866 whole entry, looked up): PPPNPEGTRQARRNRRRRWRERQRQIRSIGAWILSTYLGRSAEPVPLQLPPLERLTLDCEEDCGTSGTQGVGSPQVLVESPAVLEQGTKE
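Assay system: Labelled RRE RNA duplex and labelled Rev peptide | Times: 5 min preincubation and 15 min binding, 25 °C | Detection: FRET, ex 480 nm, em 540 and 671 nm | Evaluation: % inhibition of FRET ratio versus controls | Benchmarks: DMSO wells as 0% and neomycin B wells as 100% inhibition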
GALR2 ag – GALR2 (human) receptor agonism | 140,000 compounds, 0.48% hits | AID 803 | activation, % (concentration not given with the values) | GALR2-expressing cells, agonist activation read-out | O43603; in the data active = activation above about 5%, passing the limit was not always enough;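 also: 0% = vehicle buffer wells and 100% = reference agonist at full effect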
Target sequence (O43603 whole entry, looked up): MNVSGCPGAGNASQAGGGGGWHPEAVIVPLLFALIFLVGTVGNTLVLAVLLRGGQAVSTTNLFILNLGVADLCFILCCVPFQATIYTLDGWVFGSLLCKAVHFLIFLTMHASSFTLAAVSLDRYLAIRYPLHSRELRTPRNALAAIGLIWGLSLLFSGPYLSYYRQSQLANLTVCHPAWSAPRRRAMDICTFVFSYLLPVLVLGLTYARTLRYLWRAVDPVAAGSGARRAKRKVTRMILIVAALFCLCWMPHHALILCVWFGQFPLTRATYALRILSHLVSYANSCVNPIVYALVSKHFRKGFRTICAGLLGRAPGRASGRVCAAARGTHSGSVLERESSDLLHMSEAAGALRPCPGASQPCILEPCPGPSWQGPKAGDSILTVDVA
S1P2 agonist – S1P2 (human) receptor agonism | O95136 | S1P2-expressing cell line, agonist reporter read-out | activation, % at 4.5 µM | 97,000 compounds, 0.46% hits; in the data active = activation above about 16%;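 also: 0% = vehicle low control and 100% = maximal reference agonist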
GALR2 antag – GALR2 (human) receptor antagonism. O43603. GALR2-expressing cells, antagonist mode. inhibition, % at 4 µM. 140,000 compounds, 0.39% hits; in the data active = inhibition above about 27%;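 also: cells stimulated with galanin 1-16 at roughly its EC80; 0% = agonist challenge control and 100% = basal control without agonist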
Starred values were filed as active, the others as inactive; / = no result shown; [ ] = remark or other dose. Sampled rows, rich in hits. Any-hit rate of the full collection: about 1.6%.

SMILES	S1P2 blocker	Rev-RRE block	GALR2 ag	S1P2 agonist	GALR2 antag
CCN(CC)c1ccc2cc(C=O)c(=O)oc2c1	-4.1	140.0*[fluorescence artefact?]	2.4	6.8	0.4
COc1ccc2nc(N3CCCCC3)c(C#N)cc2c1	22.0	25.5	0.7	-2.5	1.9
Cc1ccccc1-n1c(SCc2c(C)noc2C)nnc1-c1cccnc1	-12.5	54.8*	-4.3	-2.8	-0.3
CCOc1ccc(-n2c(SCC(=O)Nc3cc(C)on3)nc3c([nH]c4ccccc43)c2=O)cc1	-21.6	3.5	0.0	-1.1	7.9
C=CCn1c(/N=C/c2ccc(N(C)C)cc2)nc2ccccc21	15.9	49.5*	-2.5	-8.4	1.8
COc1cc2c(cc1OC)CN(CC(=O)Nc1ccccc1C#N)CC2	4.2	12.0	-1.7	1.0	5.0
CC1CN(C2CCN(S(=O)(=O)c3ccccc3)CC2)CC(C)O1 (stereo unspecified)	-17.6	3.7	-0.6	0.6	-6.0
CC(C)n1c(O)c(N=NC(=O)c2ccccc2NS(=O)(=O)c2cccs2)c2ccccc21	/	/	-0.5	/	4.0
CCN(CC)c1ccc2cc(-c3nnc(-c4ccncc4)o3)c(=O)oc2c1	-4.3	142.7*[fluorescence artefact?]	-1.3	-0.7	-1.8
COc1ccc(-c2cn(-c3ccc(C)cc3)c(=O)n2CC(=O)Nc2cccc(F)c2)cc1	-19.1	-6.7	14.9*	-4.9	-19.8
Cc1ccccc1NC(=S)N(C)Cc1cn(C)c2ccccc12	/	/	-0.7	/	15.0
COc1ccc2ccccc2c1C(O)c1nccn1C (stereo unspecified)	3.5	134.7*[fluorescence artefact?]	-3.2	-11.8	-4.5
O=C(OCC(=O)c1c[nH]c2ccccc12)c1cc2ccccc2cc1O	/	/	-0.2	/	17.1
Cc1cccc(C(=O)NC2CC3CCCC(C2)N3C(=O)NC2CCCCC2)c1 (stereo unspecified)	-7.8	-2.9	-2.4	66.1*	6.0
O=C(COC(=O)COc1ccc(Cl)cc1Cl)Nc1cccnc1Cl	/	/	-1.8	/	7.5
CCCCn1c(/N=C/c2ccc(N(C)C)cc2)nc2ccccc21	4.1	36.5*	-0.3	-1.4	5.1
COc1ccc(Cc2nc(C(=O)NCc3ccccc3OC)cs2)cc1	1.0	9.6	-1.0	-4.0	3.0
COc1ccc(-n2ccc(-c3nn(-c4cccc(C(F)(F)F)c4)ccc3=O)n2)cc1	-26.3	1.4	-1.9	18.1*	-10.2
Cc1cc(=O)oc2cc3c(cc12)OCCN3	-38.7	5.1	10.2*	45.8*	-4.6
N#CC(c1nc2ccccc2nc1N1CCCC1)S(=O)(=O)c1ccccc1 (stereo unspecified)	11.5	81.9*[fluorescence artefact?]	-1.7	-2.7	3.1
CCOC(=O)C1=C(C)NC(SCC(=O)Nc2nc(C)cs2)=C(C#N)C1c1cccs1 (stereo unspecified)	-21.0	8.0	21.8*	19.8*	-8.8
CCNc1cc2oc(=O)c(CN3CCOCC3)c(C)c2cc1C	6.7	79.2*	7.8	9.8	1.3
COc1cc2cc(C(c3nnnn3C3CCCC3)N3CCCCCC3)c(=O)[nH]c2cc1OC (stereo unspecified)	13.7	57.8*	-1.6	-5.9	0.6
O=c1cc(-c2c(F)c(F)c(F)c(F)c2F)oc2c(F)c(F)c(F)c(F)c12	/	/	-0.9	/	69.2*
CC(C)(C)C(=O)n1nc(-c2ccccc2)oc1=O	/	/	-1.0	/	-8.7
SMILES	S1P2 blocker	Rev-RRE block	GALR2 ag	S1P2 agonist	GALR2 antag
Cc1cccc(C(C)C)c1NC(=O)C1CN(S(=O)(=O)c2ccccc2)CCN1S(=O)(=O)c1ccccc1 (stereo unspecified)	/	/	1.1	/	-9.6
CCOc1ccc(-c2nc(-c3ccncc3)no2)cc1OCC	-15.1	8.0	-2.1	0.3	-1.5
COc1ccccc1C(=O)N1CCCN(C(=O)c2ccccc2OC)CC1	4.2	-1.2	-0.3	37.3*	-8.7
CN(C)c1ccc(/C=N/n2ncc3ccccc32)cc1	/	/	25.2*	/	-0.8
Cc1c(Cl)cccc1NC(=O)CCC(=O)NNC(=O)c1ccccc1	/	/	-1.6	/	6.7
Cc1ccc(-c2nnc(SCC(=O)NC3CCS(=O)(=O)C3)nc2-c2ccc(C)cc2)cc1 (stereo unspecified)	/	/	0.4	/	0.7
O=c1c(/C=N/Nc2ccccc2)c(Sc2nnnn2-c2ccccc2)nc2ccccn12	-0.7	73.0*[fluorescence artefact?]	0.1	0.3	-12.4
O=C(CSc1nncn1-c1ccccc1)NCc1cccs1	-2.0	0.1	12.3*	-3.3	-10.8
CCCCCn1c(N)c(C#N)c2nc3ccccc3nc21	-12.0	22.6	7.9*	12.5	-8.5
CC12CCC(C(=O)Nc3ccccc3Cl)(C(Br)C1=O)C2(C)C (stereo unspecified)	/	/	-1.9	/	5.0
COc1ccc(CNC(=O)C(C#N)c2nc3ccccc3nc2N2CCN(C)CC2)cc1 (stereo unspecified)	14.4	1.3	-0.7	-6.6	8.2
COc1ccccc1C(=O)Nc1ccccc1C(=O)N1CCCC1	16.6	3.9	-0.6	-2.4	-7.4
COc1cc2c(cc1OC)C(C(=O)NC1CC1)C1c3ccccc3CCN1C2=O (stereo unspecified)	-3.8	2.0	1.0	-3.0	0.8
CC(=O)n1cc(Nc2ccccc2C(=O)O)c2ccccc21	8.6	11.3	-2.6	-2.4	10.6
Oc1ccccc1/C=N/Nc1ncc(Br)cn1	/	/	-1.1	/	8.4
O=C(COC(=O)c1cc(=O)[nH]c(=O)[nH]1)NCc1ccccc1	/	/	-0.7	/	-6.7
COc1ccc2[nH]c(=O)c(CN(Cc3nnnn3Cc3ccco3)C3CCCCC3)cc2c1	1.7	16.9	0.3	-3.3	-1.2
COc1ccc(CNC(=O)CSc2nnc3c(Cl)cc(C(F)(F)F)cn23)cc1OC	/	/	0.2	/	-0.6
CCOC(=O)C1=C(CSc2nc3c(cc2C#N)CN(C)CC3)OC(N)=C(C#N)C1c1ccc(F)cc1 (stereo unspecified)	-21.4	56.8*	-0.8	-3.1	0.7
Cc1ccccc1Nc1nc2ccccc2s1	/	/	-0.5	/	9.0
Clc1ccc(CSc2ncccn2)cc1	0.1	7.3	-0.6	-6.1	-10.8
CC(C)CN1CN(Cc2ccccc2)CNC1=S	/	/	0.3	/	1.7
CCN(CC)c1ccc2cc(NC(=O)CCC(=O)O)c(=O)oc2c1	/	/	0.2	/	50.1*
Cc1nn(-c2ccc(F)cc2)c2sc(C(=O)N3CCCCCC3)cc12	-26.0	11.8	1.5	30.4*	-21.2
Cc1ccc(S(=O)(=O)N2CCCC2C(=O)Oc2ccccc2)cc1 (stereo unspecified)	-2.1	1.8	0.0	36.0*	0.3
O=C(/C=C/c1cn(CC(O)CN2CCCCCC2)c2ccccc12)c1cccs1 (stereo unspecified)	/	/	1.7	/	20.2
CCOC(=O)Cc1nc2ccccc2[nH]1	-11.3	6.5	5.4*	-5.3	5.0

Screens as filed in PubChem BioAssay.
